Data from ChEMBL document CHEMBL2163282, “Discovery and characterization of AZD9272 and AZD6538-Two novel mGluR5 negative allosteric modulators selected for clinical development” (Bioorg Med Chem Lett, 2012).
Activity calls are given as the source filed them. No cut-off for these calls is given here.

Experiments:
[1] = AUC (0 to 8 hrs) in Sprague-Dawley rat at 3 umol/kg, po; type: ADME, organism-based; design: time < 8 hr, dose 3 umol/kg, route oral; conditions: plasma
Method in brief: (§1)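 Male rats (n = 3) received a single oral dose of 3 µmol/kg. Vehicle was Polyvidon K30 1.7 mg/ml, sodium lauryl sulphate 0.34 mg/ml and glycerin 25.0 mg/ml in water. Plasma levels were measured by liquid–liquid extraction and reversed-phase LC-MS/MS (APCI or ESI).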

[2] = target: Metabotropic glutamate receptor 6 (Homo sapiens) (UniProt O15303); test: Agonist activity at mGluR6 assessed as effect on intracellular Ca2+ level up to 30 uM by cell based FLIPR assay; type: functional
Method in brief: (§2)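 Each of the seven other mGluR subtypes was tested at concentrations up to 30 µM. Agonist, antagonist and positive allosteric modulator modes were each assessed. Read-out was the change in intracellular Ca2+ on FLIPR.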

[3] = target: Metabotropic glutamate receptor 4 (Homo sapiens) (UniProt Q14833); test: Positive allosteric modulation of mGluR4 assessed as effect on intracellular Ca2+ level up to 30 uM by cell based FLIPR assay; type: functional; method in brief: as §2
[4] = target: Metabotropic glutamate receptor 5 (Rattus norvegicus) (UniProt P31424); test: Negative allosteric modulation of rat recombinant mGluR5 expressed in HEK293 cells expressing GLAST assessed as inhibition of DHPG-induced intracellular Ca2+ level at 0.001 to 3 uM after 30 mins by FLIPR assay; type: functional, cell-based
[5] = target: T1, Metabotropic glutamate receptor 5 (Homo sapiens, UniProt P41594); test: Negative allosteric modulation of human recombinant mGluR5 expressed in HEK293 cells expressing GLAST assessed as inhibition of DHPG-induced intracellular Ca2+ level after 30 mins by FLIPR assay
[6] = target: Metabotropic glutamate receptor 8 (Homo sapiens) (UniProt O00222); test: Agonist activity at mGluR8 assessed as effect on intracellular Ca2+ level up to 30 uM by cell based FLIPR assay; type: functional; method in brief: as §2
[7] = target: Metabotropic glutamate receptor 5 (Rattus norvegicus, UniProt P31424); test: Displacement of [3H]AZD9272 from mGluR5 in Sprague-Dawley rat striatum by autoradiographic analysis
Method in brief: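 Sections were cut from rat striatum (plates 13–16, 2 rats). They were incubated with 3 nM [3H]AZD9272 plus increasing concentrations of competitor. Nonspecific binding was defined with 10 µM MPEP. Bound label was read by autoradiography (mean, SD, n = 2).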

[8] = target: Metabotropic glutamate receptor 5 (Rattus norvegicus) (UniProt P31424); test: Negative allosteric modulation of rat recombinant mGluR5 expressed in HEK293 cells expressing GLAST assessed as inhibition of ATP-induced intracellular Ca2+ level at 10 uM after 30 mins by FLIPR assay; type: functional, cell-based
Method in brief: (§3)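 FLIPR intracellular Ca2+ readout in background GHEK cells (HEK293 with glutamate/aspartate transporter, lacking mGluR5), stimulated with 10 µM ATP; test compound at 10 µM to check off-target inhibition.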

[9] = target: T1, Metabotropic glutamate receptor 5; test: Displacement of [3H]AZD9272 from human mGluR5 expressed in HEK293 cell membranes expressing GLAST after 1 hr by scintillation counter
[10] = target: T1, Metabotropic glutamate receptor 5; test: Displacement of [3H]MPEP from human mGluR5 expressed in HEK293 cell membranes expressing GLAST after 1 hr by scintillation counter
[11] = Oral bioavailability in Sprague-Dawley rat at 3 umol/kg; type: ADME, organism-based; conditions: in vivo; method in brief: as §1
[12] = Intrinsic clearance in human liver microsomes; type: ADME, Microsome; conditions: read-out: CLH
Method in brief: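 Intrinsic clearance was determined in human or rat microsomes and expressed per min per mg protein.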

[13] = target: T1, Metabotropic glutamate receptor 5; test: Negative allosteric modulation of human recombinant mGluR5 expressed in HEK293 cells expressing GLAST assessed as inhibition of ATP-induced intracellular Ca2+ level at 10 uM after 30 mins by FLIPR assay; type: functional, cell-based; method in brief: as §3
[14] = target: T1, Metabotropic glutamate receptor 5; test: Negative allosteric modulation of human recombinant mGluR5 expressed in HEK293 cells expressing GLAST assessed as inhibition of glutamate-stimulated IP accumulation incubated for 10 mins prior to glutamate challenge measured 30 mins post glutamate challenge by scintillation counter in presence of [3H]myo-inositol; type: functional, cell-based
[15] = target: T1, Metabotropic glutamate receptor 5; test: Binding affinity to human mGluR5 expressed in HEK293 cell membranes expressing GLAST assessed as per mg of protein after 1 hr by scintillation counter; conditions: tested as the 3H-labelled form
[16] = target: T1, Metabotropic glutamate receptor 5; conditions: HEK293, tested as the 3H-labelled form
[17] = target: T1, Metabotropic glutamate receptor 5; conditions: HEK293, tested as the 3H-labelled form; remark: listed apart in the source
[18] = target: T1, Metabotropic glutamate receptor 5; test: Binding affinity to human mGluR5 expressed in HEK293 cell membranes expressing GLAST assessed as per mg of protein after 1 hr by scintillation counter in absence of MPEP; conditions: tested as the 3H-labelled form
Method in brief: (§4)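 [3H]AZD9272 equilibrium saturation binding on membranes from human mGluR5-GHEK cells (HEK293 stably expressing glutamate/aspartate transporter), run without MPEP or with 10 or 20 nM MPEP; filtration termination; Kd and Bmax (pmol/mg protein) derived per assay, three separate assays.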

[19] = target: Metabotropic glutamate receptor 5 (Rattus norvegicus) (UniProt P31424); test: Binding affinity to mGluR5 in Sprague-Dawley rat striatum assessed per mg of protein after 60 mins by autoradiographic analysis; conditions: tested as the 3H-labelled form
[20] = target: T1, Metabotropic glutamate receptor 5; test: Binding affinity to human mGluR5 expressed in HEK293 cell membranes expressing GLAST assessed as per mg of protein after 1 hr by scintillation counter in presence of 20 nM MPEP; conditions: tested as the 3H-labelled form; method in brief: as §4
[21] = target: T1, Metabotropic glutamate receptor 5; test: Binding affinity to human mGluR5 expressed in HEK293 cell membranes expressing GLAST assessed as per mg of protein after 1 hr by scintillation counter in presence of 10 nM MPEP; conditions: tested as the 3H-labelled form; method in brief: as §4
[22] = AUC in Sprague-Dawley rat at 3 umol/kg, po; type: ADME, organism-based; conditions: plasma; method in brief: as §1

Chain of Metabotropic glutamate receptor 5 (Rattus norvegicus) (P31424 21-1203 limits assumed): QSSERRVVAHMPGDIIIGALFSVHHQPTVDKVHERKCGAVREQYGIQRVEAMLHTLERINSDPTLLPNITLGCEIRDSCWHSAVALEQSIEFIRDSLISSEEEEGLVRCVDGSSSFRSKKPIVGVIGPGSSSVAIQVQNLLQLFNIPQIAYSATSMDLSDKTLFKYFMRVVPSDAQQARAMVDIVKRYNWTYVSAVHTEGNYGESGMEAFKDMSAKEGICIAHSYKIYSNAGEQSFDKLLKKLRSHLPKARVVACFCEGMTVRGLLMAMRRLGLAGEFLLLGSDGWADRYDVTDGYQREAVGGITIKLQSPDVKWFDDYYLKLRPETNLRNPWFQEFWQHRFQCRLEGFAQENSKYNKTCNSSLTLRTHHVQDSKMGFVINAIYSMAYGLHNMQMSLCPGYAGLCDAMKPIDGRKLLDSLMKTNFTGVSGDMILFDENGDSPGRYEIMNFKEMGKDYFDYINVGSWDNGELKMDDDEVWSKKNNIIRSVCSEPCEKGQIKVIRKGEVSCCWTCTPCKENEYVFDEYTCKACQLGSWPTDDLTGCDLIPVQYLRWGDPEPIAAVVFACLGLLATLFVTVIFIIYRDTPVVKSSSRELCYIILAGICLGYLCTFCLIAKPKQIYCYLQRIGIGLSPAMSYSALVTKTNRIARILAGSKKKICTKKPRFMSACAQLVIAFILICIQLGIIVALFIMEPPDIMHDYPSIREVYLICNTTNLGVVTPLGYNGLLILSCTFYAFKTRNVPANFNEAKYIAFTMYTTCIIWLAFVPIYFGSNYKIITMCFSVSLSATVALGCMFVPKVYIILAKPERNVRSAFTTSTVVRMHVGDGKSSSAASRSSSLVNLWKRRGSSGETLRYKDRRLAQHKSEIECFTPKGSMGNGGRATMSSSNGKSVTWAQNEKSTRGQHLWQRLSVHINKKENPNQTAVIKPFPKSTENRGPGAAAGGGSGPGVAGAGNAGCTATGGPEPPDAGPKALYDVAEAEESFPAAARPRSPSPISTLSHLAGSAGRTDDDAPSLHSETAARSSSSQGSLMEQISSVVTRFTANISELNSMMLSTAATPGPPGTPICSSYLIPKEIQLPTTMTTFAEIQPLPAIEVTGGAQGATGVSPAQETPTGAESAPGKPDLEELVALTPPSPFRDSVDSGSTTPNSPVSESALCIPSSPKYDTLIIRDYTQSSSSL
Chain of Metabotropic glutamate receptor 8 (Homo sapiens) (O00222 whole entry): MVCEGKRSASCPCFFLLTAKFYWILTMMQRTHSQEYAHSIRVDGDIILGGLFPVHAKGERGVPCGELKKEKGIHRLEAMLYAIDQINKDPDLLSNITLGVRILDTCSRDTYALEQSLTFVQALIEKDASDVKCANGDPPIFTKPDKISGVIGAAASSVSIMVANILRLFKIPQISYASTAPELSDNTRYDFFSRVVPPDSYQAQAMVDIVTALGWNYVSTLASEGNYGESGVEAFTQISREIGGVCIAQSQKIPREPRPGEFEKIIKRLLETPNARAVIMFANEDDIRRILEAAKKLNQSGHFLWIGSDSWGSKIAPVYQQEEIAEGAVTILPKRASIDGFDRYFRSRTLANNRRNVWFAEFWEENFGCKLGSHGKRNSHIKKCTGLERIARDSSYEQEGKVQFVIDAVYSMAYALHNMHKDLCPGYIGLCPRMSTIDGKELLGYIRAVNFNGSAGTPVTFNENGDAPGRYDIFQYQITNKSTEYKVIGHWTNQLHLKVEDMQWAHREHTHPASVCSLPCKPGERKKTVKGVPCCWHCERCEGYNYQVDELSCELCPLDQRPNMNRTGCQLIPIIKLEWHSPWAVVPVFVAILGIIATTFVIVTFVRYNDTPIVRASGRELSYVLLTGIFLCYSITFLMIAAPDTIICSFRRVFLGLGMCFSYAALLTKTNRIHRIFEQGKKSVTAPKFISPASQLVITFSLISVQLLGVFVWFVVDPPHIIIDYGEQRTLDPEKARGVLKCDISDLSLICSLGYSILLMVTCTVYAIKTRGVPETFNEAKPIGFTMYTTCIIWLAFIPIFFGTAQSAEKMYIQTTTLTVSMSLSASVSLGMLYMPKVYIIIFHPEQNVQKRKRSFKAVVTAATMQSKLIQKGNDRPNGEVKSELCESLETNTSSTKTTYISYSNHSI
Chain of Metabotropic glutamate receptor 6 (Homo sapiens) (O15303 whole entry): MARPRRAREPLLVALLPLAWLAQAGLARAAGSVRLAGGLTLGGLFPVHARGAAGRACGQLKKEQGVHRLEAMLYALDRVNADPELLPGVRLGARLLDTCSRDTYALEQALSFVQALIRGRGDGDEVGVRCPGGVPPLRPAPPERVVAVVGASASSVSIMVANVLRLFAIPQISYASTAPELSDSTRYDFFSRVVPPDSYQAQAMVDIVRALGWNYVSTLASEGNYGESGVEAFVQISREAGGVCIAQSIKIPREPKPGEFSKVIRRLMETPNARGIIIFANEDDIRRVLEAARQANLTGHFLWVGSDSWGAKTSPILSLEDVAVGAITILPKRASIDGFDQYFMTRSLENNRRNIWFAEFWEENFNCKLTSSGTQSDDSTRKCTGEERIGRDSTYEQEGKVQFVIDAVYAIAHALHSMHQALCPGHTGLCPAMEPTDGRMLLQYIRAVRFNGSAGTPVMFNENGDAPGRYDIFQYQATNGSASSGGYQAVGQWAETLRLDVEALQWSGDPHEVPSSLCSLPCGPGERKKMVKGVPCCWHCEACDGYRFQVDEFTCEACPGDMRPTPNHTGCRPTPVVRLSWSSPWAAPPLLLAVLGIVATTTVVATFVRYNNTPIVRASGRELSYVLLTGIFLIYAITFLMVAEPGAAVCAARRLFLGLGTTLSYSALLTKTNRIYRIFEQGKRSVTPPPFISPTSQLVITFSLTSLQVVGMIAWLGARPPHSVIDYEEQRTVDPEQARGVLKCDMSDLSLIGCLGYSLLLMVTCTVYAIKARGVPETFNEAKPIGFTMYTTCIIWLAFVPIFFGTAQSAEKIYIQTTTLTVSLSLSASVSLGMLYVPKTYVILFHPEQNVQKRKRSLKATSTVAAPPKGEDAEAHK
Chain of Metabotropic glutamate receptor 4 (Homo sapiens) (Q14833 whole entry): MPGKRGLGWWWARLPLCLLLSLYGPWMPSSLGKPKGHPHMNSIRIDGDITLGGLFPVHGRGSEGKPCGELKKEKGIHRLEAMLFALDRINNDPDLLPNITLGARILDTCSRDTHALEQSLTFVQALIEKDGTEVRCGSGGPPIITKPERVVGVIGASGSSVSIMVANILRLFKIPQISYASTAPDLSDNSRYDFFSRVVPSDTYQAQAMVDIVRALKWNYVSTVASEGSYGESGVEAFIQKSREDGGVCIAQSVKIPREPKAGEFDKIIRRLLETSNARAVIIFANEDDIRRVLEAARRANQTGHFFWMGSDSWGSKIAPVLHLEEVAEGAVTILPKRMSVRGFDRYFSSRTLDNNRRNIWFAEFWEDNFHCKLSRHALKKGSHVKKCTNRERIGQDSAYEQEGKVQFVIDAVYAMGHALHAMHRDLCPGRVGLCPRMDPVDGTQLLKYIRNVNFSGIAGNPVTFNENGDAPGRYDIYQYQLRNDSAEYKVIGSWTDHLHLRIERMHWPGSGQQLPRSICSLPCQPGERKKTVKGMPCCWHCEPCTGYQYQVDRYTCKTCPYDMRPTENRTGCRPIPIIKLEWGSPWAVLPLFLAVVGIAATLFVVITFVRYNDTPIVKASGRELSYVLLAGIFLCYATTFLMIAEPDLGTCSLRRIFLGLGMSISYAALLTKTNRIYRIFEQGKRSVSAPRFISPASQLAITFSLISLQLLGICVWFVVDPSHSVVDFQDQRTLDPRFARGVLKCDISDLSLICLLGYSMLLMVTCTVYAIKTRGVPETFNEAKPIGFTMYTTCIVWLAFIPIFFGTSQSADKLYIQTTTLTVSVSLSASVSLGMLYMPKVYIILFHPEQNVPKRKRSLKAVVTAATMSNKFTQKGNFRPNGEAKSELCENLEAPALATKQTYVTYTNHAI
Chain of Metabotropic glutamate receptor 5 (Rattus norvegicus, UniProt P31424) (P31424 whole entry): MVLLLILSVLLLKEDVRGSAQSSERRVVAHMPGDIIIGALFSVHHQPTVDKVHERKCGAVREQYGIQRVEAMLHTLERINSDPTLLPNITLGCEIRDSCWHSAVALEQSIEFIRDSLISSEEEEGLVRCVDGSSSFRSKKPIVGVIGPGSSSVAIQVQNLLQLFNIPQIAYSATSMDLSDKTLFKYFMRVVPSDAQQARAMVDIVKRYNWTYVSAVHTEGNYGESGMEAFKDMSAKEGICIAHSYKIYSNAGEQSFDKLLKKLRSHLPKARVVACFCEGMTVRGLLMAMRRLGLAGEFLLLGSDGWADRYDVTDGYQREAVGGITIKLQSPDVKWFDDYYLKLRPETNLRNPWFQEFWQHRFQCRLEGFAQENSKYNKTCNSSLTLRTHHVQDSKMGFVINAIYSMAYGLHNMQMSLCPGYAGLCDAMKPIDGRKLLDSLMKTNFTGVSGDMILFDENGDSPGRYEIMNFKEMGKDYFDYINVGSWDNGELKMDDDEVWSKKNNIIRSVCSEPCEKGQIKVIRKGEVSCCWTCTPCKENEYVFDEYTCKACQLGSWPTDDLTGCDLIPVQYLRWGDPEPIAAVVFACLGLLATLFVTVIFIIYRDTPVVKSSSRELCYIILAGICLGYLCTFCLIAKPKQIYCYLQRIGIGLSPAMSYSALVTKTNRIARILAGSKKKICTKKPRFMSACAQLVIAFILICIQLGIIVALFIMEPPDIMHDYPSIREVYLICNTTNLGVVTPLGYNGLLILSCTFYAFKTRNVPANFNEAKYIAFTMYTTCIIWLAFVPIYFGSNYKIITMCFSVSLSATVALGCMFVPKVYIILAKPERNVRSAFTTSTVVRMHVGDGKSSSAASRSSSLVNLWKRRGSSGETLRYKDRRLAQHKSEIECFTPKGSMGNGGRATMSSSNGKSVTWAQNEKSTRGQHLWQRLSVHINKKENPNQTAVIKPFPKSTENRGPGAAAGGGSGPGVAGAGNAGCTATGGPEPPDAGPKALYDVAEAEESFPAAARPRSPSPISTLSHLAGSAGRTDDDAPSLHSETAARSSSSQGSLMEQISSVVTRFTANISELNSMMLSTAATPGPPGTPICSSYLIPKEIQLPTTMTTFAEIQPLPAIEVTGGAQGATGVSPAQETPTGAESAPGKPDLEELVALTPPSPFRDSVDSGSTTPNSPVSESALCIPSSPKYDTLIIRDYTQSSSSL

Row | Structure (SMILES) | Activity [2] [%] | Activity [3] [%] | inhibition [4] [%] | IC50 [5] [nM] | Activity [6] [%] | inhibition [8] | bioavailability [11] [%] | microsomal CLint [12] [µL/min/mg] | inhibition [13] | IC50 [14] [nM] | inhibition [14] | other results
1 | N#Cc1ccc(-c2noc(-c3cc(F)cc(C#N)c3)n2)nc1 | < 50 | < 50 | 100 | 13.4 | < 50 | inactive | 46 | 3 | inactive | 51 | Dose-dependent effect | AUC(0-t) at 8 h [1]: 3.6 µM·h; IC50 [7]: 14.5 nM; Ki [9]: 17.9 nM; Ki [10]: 28 nM
2 | N#Cc1cc(F)cc(-c2nc(-c3ccc(F)cn3)no2)c1 | < 50 | < 50 | 100 | 7.6 | < 50 | inactive | 56 | 13.5 | inactive | 26 | Dose-dependent effect | Bmax [15]: 4.4 pmol; T1/2 [16]: 7.85 min; T1/2 [17]: 3.45 min; Bmax [18]: 5.3 pmol; Bmax [19]: 1550 fmol/mg; Bmax [20]: 5 pmol; Bmax [21]: 5.1 pmol; AUC [22]: 5.4 µM·h
